The list is not random: actives were taken first. Their share in the collection is about 1.6%.
T cell modulator: T cell immune modulation candidate; 2C CD8+ T cell-vesicle binding, flow cytometry; stronger effect = lower value; response (vesicle binding), % at 7 µM; actives 0.068% (n = 330,000);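 active = response, share of CD8 T cells binding vesicles, and their 90th percentile fluorescence all below set limits, cut at about 80% in these data, passing the limit was not always enough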;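 also: values below 100% mean blocked vesicle binding to the CD8+ T cells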
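Test system: purified 2C TCR transgenic mouse naive CD8+ T cells. Probe or stimulus: QL9-peptide-loaded Drosophila micro-vesicles bearing Ld, ICAM-1 and B7-1. Incubation: binding step 1.5 h, 37 °C, antibody labelling 20 min, ice. Measured by: flow cytometry of vesicle-bound cells.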
Arr AP2 block: human beta-arrestin and AP2 interaction inhibition; AID 504490; FITC-arrestin peptide / GST-AP2 beads, flow cytometry; AP2 beta2 appendage carries R879A mutation; actives 0.31% (n = 340,000); inhibition, % at 10 µM;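 active = inhibition above a set limit, near 3 SD of compounds lacking own fluorescence, cut at about 54% in these data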;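 also: plate controls were DMSO wells for no effect and 5 µM unlabelled arrestin peptide for full effect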
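Test system: GST-tagged AP2 beta2-adaptin appendage (R879A) on 4 µm glutathione beads; also added: fluorescein-tagged arrestin peptide at 50 nM final; timing: 12 min plus 1 h, RT; signal: flow cytometry, FL1 (488/535 nm); read-out: percent drop in bead-associated FITC signal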
HDAC3 inh: blocks human histone deacetylase 3; inhibition, % at 8.3 µM; O15379; AID 2718; recombinant HDAC3, fluorogenic peptide/trypsin coupled, fluorescence; actives 0.15% (n = 320,000); in the data active = inhibition above about 26%, passing the limit was not always enough; inconclusive = no clear call, values can overlap the other calls
Target sequence (O15379 whole entry, looked up): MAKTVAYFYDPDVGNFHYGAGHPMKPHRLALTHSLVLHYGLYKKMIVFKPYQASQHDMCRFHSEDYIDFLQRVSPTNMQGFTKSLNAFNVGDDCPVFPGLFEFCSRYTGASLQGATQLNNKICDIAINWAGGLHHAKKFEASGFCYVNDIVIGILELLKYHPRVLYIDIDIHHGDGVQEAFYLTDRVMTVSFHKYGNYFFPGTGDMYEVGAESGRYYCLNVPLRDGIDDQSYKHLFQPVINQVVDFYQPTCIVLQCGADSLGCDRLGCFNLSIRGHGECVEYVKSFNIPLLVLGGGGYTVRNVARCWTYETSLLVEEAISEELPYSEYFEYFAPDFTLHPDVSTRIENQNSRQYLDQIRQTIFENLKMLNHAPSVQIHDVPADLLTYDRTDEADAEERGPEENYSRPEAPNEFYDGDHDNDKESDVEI
LANA-H2B inh: blocks KSHV LANA binding to histone H2A/H2B | Q9QR71 | actives 0.6% (n = 320,000) | cell-free LANA-H2A/H2B peptide, fluorescence polarization | AID 2629 | inhibition, % (concentration not given with the values); in the data active = inhibition mostly above about 10%, no sharp cut-off; inactive = mostly below about 6.7%
DSG3 Ab inh: blocks pemphigus antibody binding to human desmoglein-3; P32926; DSG3-coupled beads, scFv-anti-DSG3-GFP binding, flow cytometry; stronger effect = lower value; binding (percent of control), % at 10 µM; actives 0.48% (n = 310,000); AID 588358;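 active = binding more than 3 SD below its plate's average and above zero; inconclusive = below that plate limit but binding exactly zero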;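 also: hits lower antibody fragment binding to DSG3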
JMJD2C inh: inhibitors of human GASC-1 (JMJD2C) demethylase; GST-JMJD2C(1-420) H3K9me3 demethylation, DELFIA europium; AID 2099; Q9H3R0; inhibition, % at 2.35 µM; actives 0.069% (n = 330,000);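 active = more than half of a compound's replicate wells show inhibition beyond 50%, single wells judged on their own value; inconclusive = some, but no more than half, of replicates pass 50% inhibition; inactive = no replicate passes 50% inhibition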;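 also: signal counts dimethyl H3K9 product captured on neutravidin plate; 0% = median of DMSO wells and 100% = 0.3 times that DMSO median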
Arr-AP2 CP1: human beta-arrestin and AP2 interaction inhibition, cherry pick; shares compounds with Arr AP2 block; GST-AP2 beads, FITC arrestin peptide binding, flow cytometry; GST-fused beta2-adaptin appendage, R879A mutant; inhibition, % at 10 µM; actives 2% (n = 1,300); AID 504908;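 active = inhibition above a set limit, roughly 3 SD of non-fluorescent compound noise, cut at about 38% in these data; inactive = inhibition at or below that limit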;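 also: loss of bead fluorescence from 50 nM FITC arrestin peptide bound to appendage; 0% = negative control wells and 100% = excess unlabelled arrestin peptide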
GST GSH counter: counter-screen for beta-arrestin AP2 inhibitors: GST-GSH bead binding; shares compounds with Arr AP2 block; GST-fluorescein binding to GSH beads, fluorescence; inhibition, % at 10 µM; actives 2% (n = 1,300);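 active = inhibition above 50%, about 3 SD of the inhibition seen with non-fluorescent compounds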;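 also: fluorescein maleimide labelled GST captured on 4 micron glutathione beads; higher means more loss of bead fluorescence from quenching or blocked binding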
* hit, by the source's call; i = inactive; ? = inconclusive; . = not tested or not shown.

SMILES	T cell modulator	Arr AP2 block	HDAC3 inh	LANA-H2B inh	DSG3 Ab inh	JMJD2C inh	Arr-AP2 CP1	GST GSH counter
CCn1c(=O)n(CC)c2cc(N3CCCC3)c(NC(=O)c3ccccc3F)cc21	346	7	2	2	.	3	-2	-8
O=c1c2ccccc2c(-c2cccc(C(F)(F)F)c2)nn1-c1ccccc1	312	-7	5	-3	.	-41	.	.
COC(=O)C1CN(C(=O)C(C)Oc2ccc(C)c(C)c2)c2ccccc2O1 (stereo not drawn)	137	-1	-4	2	96	-7	.	.
CC1(C)NC(=O)N(CC(=O)Nc2ccc(-n3cnnn3)cc2)C1=O	741	33	-2	2	.	-1	.	.
CCOC(=O)c1c(C)n(C)c2ccc(O)c(CN3CCN(C)CC3)c12	409	24	-2	-2	109	.	.	.
CNc1ncc(C(=O)c2ccc(Cl)c(Cl)c2)s1	789	-2	1	2	93	7	.	.
COc1ccc(/C=C2\SC(=S)N(CCCC(=O)Nc3cc(C)on3)C2=O)cc1OC	162	76*	-2	-2	?	5	-4	5
CCN(C[C@H]1N[C@@](C)(C(=O)OC)[C@H]2C(=O)N(Cc3ccccc3)C(=O)[C@@H]12)C(=O)c1ccccc1	283	57*	.	.	105	.	2	-4
COc1ccc(NC(=O)CSCC(=O)Nc2ccc(S(=O)(=O)N3CCCCC3)cc2)cc1	221	57*	-4	3	106	6	-12	-8
c1ccc(-c2nnc3n2-c2ccccc2SC3)cc1	343	-8	1	-4	110	5	.	.
CN(C)c1ccc(C(=O)/C=C/c2ccc(Br)cc2)cc1	i	98*	-11	-1	94	-1	38*	190*
O=C(NCc1ccco1)c1cc(S(=O)(=O)N2CCCC2)ccc1Cl	352	54*	-5	6	109	0	1	-15
CN(C)/C=C1/OC(=O)C(C#N)=C1c1ccc(Cl)cc1	225	-2	-1	0	102	-30	.	.
O=C1/C(=C\c2ccc(-c3ccccc3Cl)o2)SC(=S)N1CC1CCCO1 (stereo not drawn)	142	73*	-9	2	102	3	42*	27
COc1ccc(OC2C(=O)N(CCc3ccc(OC)c(OC)c3)C2c2ccc3c(c2)OCO3)cc1 (stereo not drawn)	371	2	5	1	102	-12	.	.
O=C(NCCc1ccc(C(F)(F)F)cc1)C1CCC(=O)N(CCCc2ccccc2)C1 (stereo not drawn)	491	-2	6	-2	.	-9	6	4
COc1cc(/C=N/O)ccc1Oc1cnccn1	288	15	8	4	102	9	.	.
COc1ccc(S(=O)(=O)NC2CCCCC2)cc1-n1cnnn1	834	56*	-7	4	99	0	-6	-9
O=C(Nc1ccc(S(=O)(=O)N2CCCC2)cc1)c1cccs1	203	4	12	-10	97	12	.	.
CCc1ccc2[nH]c(=O)c(CN(CCN(CC)CC)C(=O)NC3CCCCC3)cc2c1	160	76*	?	3	98	-2	8	-7
O=C(Nc1ccccc1)c1nn(-c2ccccc2)c(=O)cc1C(F)(F)F	596	101*	3	2	.	-9	-3	-9
NC(=S)N/N=C/c1ccc(C23CC4CC(CC(C4)C2)C3)cc1	221	.	13	1	.	-12	.	.
S=C(NCc1ccco1)Nc1cccc(Cl)c1	554	59*	3	1	.	40	18	-5
CCOC(=O)c1[nH]c2c(c1-c1ccccc1)C(=O)CC(c1ccc(OC)c(OC)c1)C2 (stereo not drawn)	414	2	-1	0	105	-7	.	.
Cc1ccc(N2CCN(C(=O)c3ccccc3Br)CC2)c(C)c1	217	24	6	-1	94	10	.	.
SMILES	T cell modulator	Arr AP2 block	HDAC3 inh	LANA-H2B inh	DSG3 Ab inh	JMJD2C inh	Arr-AP2 CP1	GST GSH counter
CC(O)c1nc2ccccc2n1Cc1ccccc1 (stereo not drawn)	112	54*	2	-1	110	-8	-3	-6
CN(c1ccc(OCC(=O)Nc2nc(-c3ccccc3)cs2)cc1)S(=O)(=O)c1ccc(F)cc1	202	25	6	-2	98	5	.	.
O=C(NC1CCCCC1)N(CCN1CCCC1)Cc1cc2cc3c(cc2[nH]c1=O)OCCO3	191	-4	-1	-4	142	1	.	.
C=CCN1/C(=C(\C#N)C2=NS(=O)(=O)c3ccccc32)N(C)c2ccccc21	362	55*	9	2	105	-20	8	-4
O=C1CN(C(=O)CN2CCCC2)C(c2ccccc2)c2cc(Br)ccc2N1 (stereo not drawn)	165	4	0	-2	.	-2	.	.
C[C@H](CO)N1C[C@H](C)[C@@H](CN(C)S(=O)(=O)c2ccccc2)Oc2ccc(NC(=O)Nc3ccc(C(F)(F)F)cc3)cc2C1=O	277	-15	11	.	106	5	.	.
COc1ccccc1/C=C1/SC(=O)N(CCC(=O)Nc2ccc(S(=O)(=O)Nc3nccs3)cc2)C1=O	272	61*	12	-1	100	-6	3	2
O=C(CN1C(=O)c2ccccc2S1(=O)=O)Nc1ncc(Cl)cc1Cl	254	3	1	12	.	0	.	.
O=C(CNC(=O)OCc1ccccc1)OC(c1ccccc1)c1ccccc1	.	7	.	.	93	.	.	.
Cc1ccc(C(=O)CSc2cc(C)nc(SCC(=O)c3ccccc3)n2)cc1	393	-2	2	-4	98	3	.	.
Cc1csc(=Nc2cccnc2)n1CC1CCCCC1	249	70*	3	-2	101	2	-2	-8
COc1ccc(/C=C2\C(=O)ON=C2c2ccccc2)cc1	276	6	5	9	99	?	.	.
CC(=O)/C(=N\Nc1ccccc1Cl)Sc1nnc(-c2ccccc2)n1-c1ccccc1	i	-3	5	0	98	-5	.	.
Cc1ccc(-c2nnn(CC(=O)N(c3ccccc3)C(C(=O)NCC3CCCO3)c3ccc(F)cc3)n2)o1 (stereo not drawn)	601	66*	6	8	106	8	6	0
O=C(Cn1c(CO)nc2ccccc21)Nc1ccc2c(c1)OCCCO2	305	7	-7	-1	109	1	.	.

Source: PubChem (several laboratories)
